Laboratory results published in ChEMBL document CHEMBL1250448, “Inhibitor hijacking of Akt activation” (Nat Chem Biol, 2009).

Tests used:
[1] = molecular target: Receptor tyrosine-protein kinase erbB-4 (Homo sapiens) (UniProt Q15303); assay: Inhibition of ERBB4 at 1 uM in presence of 10 uM ATP by Select Screen kinase assay relative to untreated control
Summary of the method: (§1)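 Single-point screen at 1 μM against a panel of 220 purified kinases, run by Invitrogen staff as a SelectScreen profiling service. Read-out is percent inhibition of kinase activity.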

[2] = molecular target: Serine/threonine-protein kinase PLK1 (Homo sapiens) (UniProt P53350); assay: Inhibition of PLK1 at 1 uM in presence of 10 uM ATP by Select Screen kinase assay relative to untreated control
Sequence of Serine/threonine-protein kinase PLK1 (Homo sapiens) (P53350 whole entry): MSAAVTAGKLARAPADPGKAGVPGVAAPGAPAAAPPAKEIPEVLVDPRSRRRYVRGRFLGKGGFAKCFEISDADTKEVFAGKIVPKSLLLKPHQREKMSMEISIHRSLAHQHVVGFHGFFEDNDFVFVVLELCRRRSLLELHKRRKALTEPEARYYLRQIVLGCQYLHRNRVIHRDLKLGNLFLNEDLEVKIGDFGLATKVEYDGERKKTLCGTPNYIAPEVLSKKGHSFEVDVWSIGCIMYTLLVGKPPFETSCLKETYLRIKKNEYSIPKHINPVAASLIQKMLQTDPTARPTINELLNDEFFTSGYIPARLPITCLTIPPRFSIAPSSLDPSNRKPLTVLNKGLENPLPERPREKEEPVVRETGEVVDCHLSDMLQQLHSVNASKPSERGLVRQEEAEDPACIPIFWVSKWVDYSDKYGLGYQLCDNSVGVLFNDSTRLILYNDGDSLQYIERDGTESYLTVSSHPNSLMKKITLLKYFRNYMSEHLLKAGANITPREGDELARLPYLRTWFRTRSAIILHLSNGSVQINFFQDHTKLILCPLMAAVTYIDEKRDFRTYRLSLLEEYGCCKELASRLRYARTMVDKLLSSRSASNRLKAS
Summary of the method: (§2)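 Commercial SelectScreen profiling panel of 220 purified kinases. Each kinase was tested at a single inhibitor concentration of 1 μM, and activity was expressed as percent inhibition.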

[3] = molecular target: SRSF protein kinase 2 (Homo sapiens) (UniProt P78362); assay: Inhibition of SRPK2 at 1 uM in presence of 10 uM ATP by Select Screen kinase assay relative to untreated control; summary of the method: as §2
[4] = molecular target: Fibroblast growth factor receptor 2 (Homo sapiens) (UniProt P21802); assay: Inhibition of FGFR2 at 1 uM in presence of 10 uM ATP by Select Screen kinase assay relative to untreated control
Summary of the method: (§3)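 Single-concentration profiling at 1 μM against a panel of 220 purified kinases, run as an outsourced SelectScreen kinase profiling service. Activity is expressed as percent inhibition.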

[5] = molecular target: Homeodomain-interacting protein kinase 1 (Homo sapiens) (UniProt Q86Z02); assay: Inhibition of HIPK1 at 1 uM in presence of 10 uM ATP by Select Screen kinase assay relative to untreated control; summary of the method: as §3
Sequence of Homeodomain-interacting protein kinase 1 (Homo sapiens) (Q86Z02 whole entry, looked up): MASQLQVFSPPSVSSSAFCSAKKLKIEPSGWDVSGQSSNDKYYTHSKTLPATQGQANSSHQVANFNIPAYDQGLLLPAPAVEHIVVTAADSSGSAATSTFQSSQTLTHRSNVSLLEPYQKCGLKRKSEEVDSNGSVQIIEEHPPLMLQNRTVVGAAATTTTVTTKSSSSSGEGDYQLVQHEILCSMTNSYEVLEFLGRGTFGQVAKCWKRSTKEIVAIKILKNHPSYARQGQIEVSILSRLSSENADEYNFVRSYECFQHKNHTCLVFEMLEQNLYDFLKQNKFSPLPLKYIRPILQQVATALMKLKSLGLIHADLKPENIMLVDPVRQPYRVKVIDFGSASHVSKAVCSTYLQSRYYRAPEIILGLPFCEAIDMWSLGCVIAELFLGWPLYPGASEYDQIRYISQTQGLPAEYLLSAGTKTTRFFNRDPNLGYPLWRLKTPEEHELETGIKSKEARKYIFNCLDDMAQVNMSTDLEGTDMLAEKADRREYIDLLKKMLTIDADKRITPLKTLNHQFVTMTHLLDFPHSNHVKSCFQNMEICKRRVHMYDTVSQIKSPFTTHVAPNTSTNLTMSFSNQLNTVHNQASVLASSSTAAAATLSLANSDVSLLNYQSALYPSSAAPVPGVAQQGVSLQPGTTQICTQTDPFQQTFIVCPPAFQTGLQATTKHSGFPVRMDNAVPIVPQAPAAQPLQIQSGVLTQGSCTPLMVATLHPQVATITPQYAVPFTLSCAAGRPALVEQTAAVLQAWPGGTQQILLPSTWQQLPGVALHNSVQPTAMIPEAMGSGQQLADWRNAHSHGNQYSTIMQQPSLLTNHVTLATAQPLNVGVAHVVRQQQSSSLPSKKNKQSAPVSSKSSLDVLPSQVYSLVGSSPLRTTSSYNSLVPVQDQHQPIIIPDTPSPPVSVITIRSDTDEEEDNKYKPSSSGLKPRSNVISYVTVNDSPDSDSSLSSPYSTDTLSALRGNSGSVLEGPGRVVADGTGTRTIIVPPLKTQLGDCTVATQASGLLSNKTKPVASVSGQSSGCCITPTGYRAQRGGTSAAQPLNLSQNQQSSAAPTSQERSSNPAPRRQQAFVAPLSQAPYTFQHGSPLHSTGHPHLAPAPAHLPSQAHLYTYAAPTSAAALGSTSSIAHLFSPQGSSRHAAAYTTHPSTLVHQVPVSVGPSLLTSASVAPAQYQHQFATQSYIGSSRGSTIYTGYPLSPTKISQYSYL

[6] = molecular target: T1, Cytoplasmic tyrosine-protein kinase BMX (Homo sapiens) (UniProt P51813); assay: Inhibition of BMX at 1 uM in presence of 10 uM ATP by Select Screen kinase assay relative to untreated control; summary of the method: as §1
T1 sequence (whole entry): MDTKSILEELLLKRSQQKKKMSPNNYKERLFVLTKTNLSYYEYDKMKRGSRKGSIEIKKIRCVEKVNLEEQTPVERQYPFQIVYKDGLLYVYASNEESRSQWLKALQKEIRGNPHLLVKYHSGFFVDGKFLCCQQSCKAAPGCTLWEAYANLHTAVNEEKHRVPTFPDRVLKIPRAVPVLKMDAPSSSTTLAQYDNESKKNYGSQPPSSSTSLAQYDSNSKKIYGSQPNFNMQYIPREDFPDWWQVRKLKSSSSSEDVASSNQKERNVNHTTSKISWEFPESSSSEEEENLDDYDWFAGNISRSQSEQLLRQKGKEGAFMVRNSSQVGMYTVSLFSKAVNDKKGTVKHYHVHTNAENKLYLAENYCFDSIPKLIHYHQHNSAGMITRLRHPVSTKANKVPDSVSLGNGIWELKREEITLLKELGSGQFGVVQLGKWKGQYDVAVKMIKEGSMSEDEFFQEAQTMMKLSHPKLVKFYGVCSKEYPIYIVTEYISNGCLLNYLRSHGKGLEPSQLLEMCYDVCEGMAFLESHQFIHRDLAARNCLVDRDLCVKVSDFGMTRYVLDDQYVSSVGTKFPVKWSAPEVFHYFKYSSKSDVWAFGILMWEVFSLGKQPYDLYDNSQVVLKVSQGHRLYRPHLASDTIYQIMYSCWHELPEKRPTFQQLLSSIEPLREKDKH

[7] = molecular target: AMP-activated protein kinase (AMPK) alpha-1/beta-1/gamma-1 (Homo sapiens) (UniProt P54619+Q9Y478+Q13131); assay: Inhibition of AMPK A1/B1/G1 at 1 uM in presence of 10 uM ATP by Select Screen kinase assay relative to untreated control; format: protein-complex assay; summary of the method: as §1
Sequence of AMP-activated protein kinase (AMPK) alpha-1/beta-1/gamma-1 (Homo sapiens) (P54619 whole entry): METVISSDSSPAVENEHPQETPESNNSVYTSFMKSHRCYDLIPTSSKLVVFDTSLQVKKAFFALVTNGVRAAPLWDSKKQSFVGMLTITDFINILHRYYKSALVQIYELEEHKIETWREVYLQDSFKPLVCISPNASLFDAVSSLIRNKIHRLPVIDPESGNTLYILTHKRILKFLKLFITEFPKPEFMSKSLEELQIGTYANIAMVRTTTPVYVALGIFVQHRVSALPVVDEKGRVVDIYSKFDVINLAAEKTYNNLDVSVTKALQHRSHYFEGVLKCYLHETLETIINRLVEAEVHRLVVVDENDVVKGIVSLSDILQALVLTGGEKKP
Sequence of AMP-activated protein kinase (AMPK) alpha-1/beta-1/gamma-1 (Homo sapiens) (Q13131 whole entry partner): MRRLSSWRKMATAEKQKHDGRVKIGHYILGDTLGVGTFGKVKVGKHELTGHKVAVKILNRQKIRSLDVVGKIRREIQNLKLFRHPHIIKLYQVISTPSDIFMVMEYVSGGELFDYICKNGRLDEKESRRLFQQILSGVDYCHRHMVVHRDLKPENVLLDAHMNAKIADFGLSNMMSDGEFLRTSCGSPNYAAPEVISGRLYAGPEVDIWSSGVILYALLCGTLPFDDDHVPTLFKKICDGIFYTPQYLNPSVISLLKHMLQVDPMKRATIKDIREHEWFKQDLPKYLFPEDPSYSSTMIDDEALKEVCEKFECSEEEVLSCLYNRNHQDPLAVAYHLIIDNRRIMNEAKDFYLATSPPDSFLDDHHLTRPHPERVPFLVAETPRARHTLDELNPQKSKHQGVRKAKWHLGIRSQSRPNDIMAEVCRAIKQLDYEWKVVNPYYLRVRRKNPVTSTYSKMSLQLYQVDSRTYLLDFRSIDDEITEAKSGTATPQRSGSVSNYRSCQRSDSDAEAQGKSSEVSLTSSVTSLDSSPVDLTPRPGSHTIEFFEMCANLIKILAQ
Sequence of AMP-activated protein kinase (AMPK) alpha-1/beta-1/gamma-1 (Homo sapiens) (Q9Y478 2-270 partner limits assumed): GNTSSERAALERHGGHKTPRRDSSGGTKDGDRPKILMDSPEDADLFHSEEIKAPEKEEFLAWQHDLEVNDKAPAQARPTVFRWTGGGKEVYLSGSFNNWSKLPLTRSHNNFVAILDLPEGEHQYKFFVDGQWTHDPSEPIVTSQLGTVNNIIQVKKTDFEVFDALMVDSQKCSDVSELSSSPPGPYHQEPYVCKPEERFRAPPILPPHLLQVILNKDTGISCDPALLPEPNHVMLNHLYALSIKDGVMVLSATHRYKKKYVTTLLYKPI

[8] = molecular target: Tyrosine-protein kinase Lck (Homo sapiens) (UniProt P06239); assay: Inhibition of LCK at 1 uM in presence of 10 uM ATP by Select Screen kinase assay relative to untreated control; summary of the method: as §3
Sequence of Tyrosine-protein kinase Lck (Homo sapiens) (P06239 2-509 limits assumed): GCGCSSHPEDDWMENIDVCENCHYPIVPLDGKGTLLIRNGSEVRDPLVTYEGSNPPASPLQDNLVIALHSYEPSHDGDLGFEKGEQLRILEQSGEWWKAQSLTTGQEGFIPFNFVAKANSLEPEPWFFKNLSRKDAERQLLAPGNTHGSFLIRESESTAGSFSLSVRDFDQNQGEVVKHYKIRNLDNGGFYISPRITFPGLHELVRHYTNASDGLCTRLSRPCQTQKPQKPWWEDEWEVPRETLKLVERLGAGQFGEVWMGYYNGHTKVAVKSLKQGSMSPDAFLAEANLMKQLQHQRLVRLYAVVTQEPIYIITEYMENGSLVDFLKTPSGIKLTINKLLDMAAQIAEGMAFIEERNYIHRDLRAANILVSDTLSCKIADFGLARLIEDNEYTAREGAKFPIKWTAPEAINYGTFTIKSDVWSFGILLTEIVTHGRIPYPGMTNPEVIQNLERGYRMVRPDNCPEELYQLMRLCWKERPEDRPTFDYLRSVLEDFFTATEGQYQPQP

[9] = tested on: Hepatocyte growth factor receptor (Homo sapiens), P08581 [M1250T]; assay: Inhibition of MET M1250T mutant at 1 uM in presence of 10 uM ATP by Select Screen kinase assay relative to untreated control; summary of the method: as §3
Sequence of Hepatocyte growth factor receptor (Homo sapiens), P08581 [M1250T] (P08581 whole entry M1250T, canonical isoform): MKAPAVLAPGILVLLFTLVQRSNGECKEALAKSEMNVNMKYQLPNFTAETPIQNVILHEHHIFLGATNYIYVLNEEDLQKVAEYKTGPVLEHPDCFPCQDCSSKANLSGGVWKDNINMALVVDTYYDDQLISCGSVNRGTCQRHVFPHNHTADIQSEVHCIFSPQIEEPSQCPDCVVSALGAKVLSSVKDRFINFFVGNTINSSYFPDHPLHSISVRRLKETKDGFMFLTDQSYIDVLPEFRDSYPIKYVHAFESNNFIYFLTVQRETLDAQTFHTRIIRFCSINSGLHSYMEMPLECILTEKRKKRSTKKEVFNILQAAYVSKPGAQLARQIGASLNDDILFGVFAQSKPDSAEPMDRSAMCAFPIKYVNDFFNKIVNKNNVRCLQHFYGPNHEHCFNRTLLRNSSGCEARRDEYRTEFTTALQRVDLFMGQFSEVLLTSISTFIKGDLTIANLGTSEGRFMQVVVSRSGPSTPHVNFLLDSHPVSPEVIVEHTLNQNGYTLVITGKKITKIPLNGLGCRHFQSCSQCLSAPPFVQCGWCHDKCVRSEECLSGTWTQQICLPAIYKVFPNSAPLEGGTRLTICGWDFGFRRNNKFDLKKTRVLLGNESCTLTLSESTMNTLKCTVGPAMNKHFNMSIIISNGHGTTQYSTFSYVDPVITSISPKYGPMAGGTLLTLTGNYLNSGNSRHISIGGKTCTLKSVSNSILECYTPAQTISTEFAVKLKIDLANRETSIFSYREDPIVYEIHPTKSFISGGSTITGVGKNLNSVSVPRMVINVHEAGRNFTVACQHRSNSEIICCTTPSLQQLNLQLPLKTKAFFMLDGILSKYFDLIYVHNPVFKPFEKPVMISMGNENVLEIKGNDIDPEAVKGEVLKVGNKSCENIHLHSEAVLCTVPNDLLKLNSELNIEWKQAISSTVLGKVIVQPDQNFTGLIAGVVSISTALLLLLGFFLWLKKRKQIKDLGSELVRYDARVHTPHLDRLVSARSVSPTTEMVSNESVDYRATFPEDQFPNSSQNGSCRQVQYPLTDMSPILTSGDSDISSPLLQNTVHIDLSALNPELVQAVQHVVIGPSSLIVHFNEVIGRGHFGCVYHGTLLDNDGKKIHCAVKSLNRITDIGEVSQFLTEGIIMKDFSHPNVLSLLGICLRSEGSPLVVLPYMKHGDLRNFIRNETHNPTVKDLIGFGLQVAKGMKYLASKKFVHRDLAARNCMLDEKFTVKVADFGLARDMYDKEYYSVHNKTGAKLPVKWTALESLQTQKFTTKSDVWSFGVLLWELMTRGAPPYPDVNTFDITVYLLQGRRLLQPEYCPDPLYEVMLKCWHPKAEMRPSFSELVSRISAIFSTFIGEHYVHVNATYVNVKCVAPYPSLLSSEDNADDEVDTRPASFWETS

[10] = molecular target: Phosphorylase b kinase gamma catalytic chain, skeletal muscle/heart isoform (Homo sapiens) (UniProt Q16816); assay: Inhibition of PHKG1 at 1 uM in presence of 100 uM ATP by Select Screen kinase assay relative to untreated control; summary of the method: as §2
[11] = molecular target: T2, Activin receptor type-1B (Homo sapiens) (UniProt P36896); assay: Inhibition of ACVR1B at 1 uM in presence of 10 uM ATP by Select Screen kinase assay relative to untreated control; summary of the method: as §1
T2 sequence (whole entry): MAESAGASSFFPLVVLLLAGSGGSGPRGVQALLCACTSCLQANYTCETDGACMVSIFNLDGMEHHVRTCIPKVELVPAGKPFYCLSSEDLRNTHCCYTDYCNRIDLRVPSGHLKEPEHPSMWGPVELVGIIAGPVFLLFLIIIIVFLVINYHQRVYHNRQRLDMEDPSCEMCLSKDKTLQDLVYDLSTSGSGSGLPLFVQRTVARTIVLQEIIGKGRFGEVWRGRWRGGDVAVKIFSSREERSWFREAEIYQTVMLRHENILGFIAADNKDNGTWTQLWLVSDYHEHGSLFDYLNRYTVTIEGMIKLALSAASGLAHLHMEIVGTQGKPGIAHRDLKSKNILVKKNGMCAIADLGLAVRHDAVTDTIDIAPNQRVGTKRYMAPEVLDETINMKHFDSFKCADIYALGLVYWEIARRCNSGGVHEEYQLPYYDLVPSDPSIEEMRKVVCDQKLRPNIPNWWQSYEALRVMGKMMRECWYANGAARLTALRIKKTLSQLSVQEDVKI

[12] = molecular target: Mitogen-activated protein kinase 14 (Homo sapiens) (UniProt Q16539); assay: Inhibition of MAPK14 at 1 uM in presence of 100 uM ATP by Select Screen kinase assay relative to untreated control; summary of the method: as §3

Row | Compound | inhibition [1] [%] | inhibition [2] [%] | inhibition [3] [%] | inhibition [4] [%] | inhibition [5] [%] | inhibition [6] [%] | inhibition [7] [%] | inhibition [8] [%] | inhibition [9] [%] | inhibition [10] [%] | inhibition [11] [%] | inhibition [12] [%]
1 | Cc1n[nH]c2ccc(-c3cncc(OC[C@@H](N)Cc4c[nH]c5ccccc45)c3)cc12 | -1 | 1 | 39 | 3 | 68 | -2 | 57 | 14 | 5 | 76 | 0 | 3
2 | O=C(NCCCNc1nc(Nc2cccc(NC(=O)N3CCCC3)c2)ncc1I)c1cccs1 | 34 | 14 | 5 | 51 | 18 | 39 | 89 | 30 | 11 | 58 | 7 | 16
3 | COc1ccccc1N1CCN(c2ncnc3[nH]nc(Br)c23)CC1 | 27 | 12 | 4 | 12 | 34 | 18 | 42 | 16 | 3 | 6 | -2 | 17
